According to ChEMBL document CHEMBL4706495, “A novel class of small molecule inhibitors with radioprotective properties” (Eur J Med Chem, 2020):

Key:
A2780 [1] = test: Cytotoxicity against human A2780 cells assessed as cell viability at 100 uM measured after 48 hrs by WST-1 assay relative to control; type: functional; settings: read-out: Activity
Method in brief: (§1)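 Ten-line human panel (9 cancer, 1 non-cancerous). Cells were seeded at a pre-established optimal density (500–30 × 10³ per well) and settled overnight. Compounds came from 10 mM DMSO stocks and were tested at two concentrations. WST-1 readout followed the manufacturer's protocol at the end of cultivation. Viability is expressed as % of untreated control cells, mean of three independent experiments.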

PANC-1 [2] = test: Cytotoxicity against human PANC-1 cells assessed as cell viability at 10 uM measured after 48 hrs by WST-1 assay relative to control; type: functional; settings: read-out: Activity; method in brief: as §1
HT-29 [3] = test: Cytotoxicity against human HT-29 cells assessed as cell viability at 100 uM measured after 48 hrs by WST-1 assay relative to control; type: functional; settings: read-out: Activity; method in brief: as §1
HeLa [4] = test: Cytotoxicity against human HeLa cells assessed as cell viability at 10 uM measured after 48 hrs by WST-1 assay relative to control; type: functional; settings: read-out: Activity; method in brief: as §1
Jurkat [5] = test: Cytotoxicity against human Jurkat cells assessed as cell viability at 100 uM measured after 48 hrs by WST-1 assay relative to control; type: functional; settings: read-out: Activity; method in brief: as §1
SAOS-2 [6] = test: Cytotoxicity against human SAOS-2 cells assessed as cell viability at 10 uM measured after 48 hrs by WST-1 assay relative to control; type: functional; settings: read-out: Activity; method in brief: as §1
SAOS-2 [7] = test: Cytotoxicity against human SAOS-2 cells assessed as cell viability at 100 uM measured after 48 hrs by WST-1 assay relative to control; type: functional; settings: read-out: Activity; method in brief: as §1
A2780 [8] = test: Cytotoxicity against human A2780 cells assessed as cell viability at 10 uM measured after 48 hrs by WST-1 assay relative to control; type: functional; settings: read-out: Activity; method in brief: as §1
[9] = Cytotoxicity against human MRC5 cells assessed as cell viability at 10 uM measured after 48 hrs by WST-1 assay relative to control; type: cell-based; settings: read-out: Activity; method in brief: as §1
MCF7 [10] = test: Cytotoxicity against human MCF7 cells assessed as cell viability at 10 uM measured after 48 hrs by WST-1 assay relative to control; type: functional; settings: read-out: Activity; method in brief: as §1
HeLa [11] = test: Cytotoxicity against human HeLa cells assessed as cell viability at 100 uM measured after 48 hrs by WST-1 assay relative to control; type: functional; settings: read-out: Activity; method in brief: as §1
Jurkat [12] = test: Cytotoxicity against human Jurkat cells assessed as cell viability at 10 uM measured after 48 hrs by WST-1 assay relative to control; type: functional; settings: read-out: Activity; method in brief: as §1
A549 [13] = test: Cytotoxicity against human A549 cells assessed as reduction in cell viability incubated for 24 hrs by MTT assay; type: functional, cell-based; settings: A549, 24 h
Method in brief: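 A-549 cells in DMEM with 10% FBS and 1% penicillin-streptomycin were attached overnight. Compounds were prepared in PBS and serially diluted in DMEM, then incubated 24 h. Viability was read by colorimetric MTT reduction against an untreated control on each plate (100%). IC50 came from four-parameter nonlinear regression of the log concentration-response curve, mean ± SEM. MTC is the highest concentration not differing from control (t-test).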

MOLT-4 [14] = test: Radioprotective activity against gamma irradiation-induced apoptosis in human MOLT-4 cells assessed as viable cells at 100 uM pretreated with compound for 1 hr followed by gamma irradiation and measured after 24 hrs by annexinV/propidium iodide staining based flow cytometry (reference value: 40 %); type: functional; settings: MOLT-4, light or radiation study, time 25 hrs, read-out: Activity
[15] = Cytotoxicity against human MRC5 cells assessed as cell viability at 100 uM measured after 48 hrs by WST-1 assay relative to control; type: cell-based; settings: read-out: Activity; method in brief: as §1
A549 [16] = test: Cytotoxicity against human A549 cells assessed as maximum tolerated concentration incubated for 24 hrs by MTT assay; type: functional
Method in brief: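 A-549 cells in DMEM with 10% FBS and 1% penicillin-streptomycin, left to attach overnight. Compounds made up in PBS, serially diluted in DMEM, incubated 24 h, then viability read by MTT reduction against untreated controls on each plate. MTC taken as the highest concentration showing no significant difference from non-treated control (t-test).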

HT-29 [17] = test: Cytotoxicity against human HT-29 cells assessed as cell viability at 10 uM measured after 48 hrs by WST-1 assay relative to control; type: functional; settings: read-out: Activity; method in brief: as §1
MOLT-4 [18] = test: Cytotoxicity against human MOLT-4 cells assessed as cell viability at 100 uM measured after 48 hrs by WST-1 assay relative to control; type: functional; settings: read-out: Activity; method in brief: as §1
A549 [19] = test: Cytotoxicity against human A549 cells assessed as cell viability at 10 uM measured after 48 hrs by WST-1 assay relative to control; type: functional; settings: read-out: Activity; method in brief: as §1
A549 [20] = test: Cytotoxicity against human A549 cells assessed as cell viability at 100 uM measured after 48 hrs by WST-1 assay relative to control; type: functional; settings: read-out: Activity; method in brief: as §1
PANC-1 [21] = test: Cytotoxicity against human PANC-1 cells assessed as cell viability at 100 uM measured after 48 hrs by WST-1 assay relative to control; type: functional; settings: read-out: Activity; method in brief: as §1
MCF7 [22] = test: Cytotoxicity against human MCF7 cells assessed as cell viability at 100 uM measured after 48 hrs by WST-1 assay relative to control; type: functional; settings: read-out: Activity; method in brief: as §1
MOLT-4 [23] = test: Cytotoxicity against human MOLT-4 cells assessed as cell viability at 10 uM measured after 48 hrs by WST-1 assay relative to control; type: functional; settings: read-out: Activity; method in brief: as §1
[24] = Toxicity in C57Bl/6 mouse assessed as change in body weight at 100 mg/kg, ip measured after 30 days (reference value: 103 +/- 12 %); type: organism-based; settings: in vivo, 720 h, time 30 day
[25] = Toxicity in C57Bl/6 mouse assessed as adverse effects at 100 mg/kg, ip measured after 30 days; type: organism-based; settings: in vivo, 720 h, time 30 day
Method in brief: (§2)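 Safety in C57Bl/6 mice (27 ± 3 g) given a single 100 mg/kg i.p. injection without irradiation. Deaths, adverse effects and body weight followed over 30 days against an untreated control group. Weight reported as change from day 0.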

[26] = Toxicity in C57Bl/6 mouse assessed as mouth death at 100 mg/kg, ip measured after 30 days; type: organism-based; settings: in vivo, 720 h, time 30 day; method in brief: as §2
Mus musculus [27] = test: Radioprotective activity in C57Bl/6 mouse assessed as average body weight at 100 mg/kg, ip administered 5 min prior to gamma-irradation at 8.5 Gy and measured after 30 days; type: functional
Mus musculus [28] = test: Radioprotective activity in C57Bl/6 mouse assessed as average body weight at 100 mg/kg, ip administered 5 min prior to gamma-irradation at 8.5 Gy and measured immediately (reference value: 25.4 +/- 2.6 g); type: functional
[29] = Toxicity in C57Bl/6 mouse assessed as average body weight at 100 mg/kg, ip and measured immediately (reference value: 26.3 +/- 2.4 g); type: organism-based; settings: in vivo
Mus musculus [30] = test: Radioprotective activity in C57Bl/6 mouse assessed as body weight gain at 100 mg/kg, ip administered 5 min prior to gamma-irradation at 8.5 Gy measured after 30 days relative to control; type: functional
Mus musculus [31] = test: Radioprotective activity in C57Bl/6 mouse assessed as median survival time at 100 mg/kg, ip administered 5 min prior to gamma-irradation at 8.5 Gy and measured after 30 days (reference value: 12 days); type: functional
[32] = Toxicity in C57Bl/6 mouse assessed as average body weight at 100 mg/kg, ip measured after 30 days (reference value: 27 +/ 3.2 g); type: organism-based; settings: in vivo, 720 h, time 30 day

| Structure (SMILES) | viability at 100 µM (A2780 [1]) | viability at 10 µM (PANC-1 [2]) | viability at 100 µM (HT-29 [3]) | viability at 10 µM (HeLa [4]) | viability at 100 µM (Jurkat [5]) | viability at 10 µM (SAOS-2 [6]) | viability at 100 µM (SAOS-2 [7]) | viability at 10 µM (A2780 [8]) | viability at 10 µM (MCF7 [10]) | viability at 100 µM (HeLa [11]) | viability at 10 µM (Jurkat [12]) | IC50 (A549 [13]) | viability at 100 µM (MOLT-4 [14]) | viability at 48 h, 100 µM [15] | MTD (A549 [16]) | viability at 10 µM (HT-29 [17]) | viability at 100 µM (MOLT-4 [18]) | viability at 10 µM (A549 [19]) | viability at 100 µM (A549 [20]) | viability at 100 µM (PANC-1 [21]) | other results |
| --- | --- | --- | --- | --- | --- | --- | --- | --- | --- | --- | --- | --- | --- | --- | --- | --- | --- | --- | --- | --- | --- |
| Cc1ccc(C(C)C)c(OCC(O)CN2CCN(CCO)CC2)c1 (configuration not stated) | 90% | 91% | 64% | 105% | 98% | 93% | 109% | 100% | 100% | 132% | 97% | 0.36 mM | 58% | 90% | 0.16 mM | 93% | 90% | 90% | 114% | 125% | viability at 48 h, 10 µM [9]: 102%; viability at 100 µM (MCF7 [22]): 85%; viability at 10 µM (MOLT-4 [23]): 87% |
| COc1cccc(OC)c1OCC(O)CN1CCN(CCO)CC1 (configuration not stated) | 83% | 104% | 141% | 101% | 84% | 106% | 82% | 95% | 101% | 94% | 110% | 7.81 mM | 61% | 115% | 1.56 mM | 102% | 76% | 97% | 99% | 115% | Activity [24]: 102%; Activity [25]: Non-Toxic; Activity [26]: Non-Toxic; Activity (Mus musculus [27]): 27.7 g; Activity (Mus musculus [28]): 27.3 g; Activity [29]: 27 g; Activity (Mus musculus [30]): 109%; viability at 100 µM (MCF7 [22]): 90%; MST (Mus musculus [31]): 12 days; Activity [32]: 27.6 g; viability at 10 µM (MOLT-4 [23]): 105% |
| OCCN1CCN(CC(O)COc2ccccc2)CC1 (configuration not stated) | 96% | 90% | 97% | 95% | 91% | 102% | 96% | 96% | 104% | 107% | 104% | 5.78 mM | 57% | 101% | 0.59 mM | 97% | 96% | 97% | 99% | 108% | viability at 48 h, 10 µM [9]: 101%; viability at 100 µM (MCF7 [22]): 98%; viability at 10 µM (MOLT-4 [23]): 92% |
